Tests used:
[1] = molecular target: Aldo-keto reductase family 1 member B1 (Rattus norvegicus) (UniProt P07943); assay: In vitro inhibitory activity against partially purified rat lens Aldose reductase at a dose of 5e-7M
Outline: (§1)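 Rat lens AR partially purified from male Wister rat lenses: homogenized in 10 mM phosphate pH 7.0 with 5 mM 2-mercaptoethanol and 1 mM EDTA, then 30–80% ammonium sulfate cut, dialyzed. NADPH decrease followed at 340 nm.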

[2] = molecular target: Aldo-keto reductase family 1 member B1 (Rattus norvegicus, UniProt P07943); assay: In vitro inhibitory activity against rat lens Aldose reductase; outline: as §1
[3] = molecular target: Aldo-keto reductase family 1 member A1 (Rattus norvegicus, UniProt P51635); assay: In vitro inhibitory activity against rat kidney Aldehyde reductase
[4] = Ratio of AR IC50 and ALR IC50 of rat lens and kidney enzyme; format: tissue-based; settings: Lens of camera-type eye

Sequence of Aldo-keto reductase family 1 member A1 (P51635 whole entry, looked up): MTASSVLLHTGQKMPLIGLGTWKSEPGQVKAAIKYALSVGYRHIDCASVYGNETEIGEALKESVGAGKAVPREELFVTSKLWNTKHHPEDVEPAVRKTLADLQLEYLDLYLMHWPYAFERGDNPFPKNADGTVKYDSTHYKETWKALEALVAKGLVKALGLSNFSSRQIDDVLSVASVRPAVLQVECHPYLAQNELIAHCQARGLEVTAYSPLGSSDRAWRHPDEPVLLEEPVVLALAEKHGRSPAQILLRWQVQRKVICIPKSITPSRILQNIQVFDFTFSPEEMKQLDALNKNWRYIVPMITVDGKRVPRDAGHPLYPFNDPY

SMILES	inhibition [1] [%]	further results
COc1ccccc1CN1C(=O)C(=O)N(CC(=O)O)C1=O	16	–
O=C(O)CN1C(=O)C(=O)N(Cc2ccccc2)C1=O	17	–
O=C(O)CN1C(=O)C(=O)N(Cc2ccc(F)cc2)C1=O	9	–
O=C(O)CN1C(=O)C(=O)N(Cc2ccccc2[N+](=O)[O-])C1=O	66	–
O=C(O)CN1C(=O)C(=O)N(Cc2ccccc2Cl)C1=O	32	–
Cc1ccccc1CN1C(=O)C(=O)N(CC(=O)O)C1=O	41	–
O=C(O)CN1C(=O)C(=O)N(CCCc2ccccc2)C1=O	16	–
O=C(O)CN1C(=O)C(=O)N(CCCCc2ccccc2)C1=O	25	–
Cc1ccc(CN2C(=O)C(=O)N(CC(=O)O)C2=O)cc1	30	–
Cc1ccc(CCN2C(=O)C(=O)N(CC(=O)O)C2=O)cc1	42	–
O=C(O)CN1C(=O)C(=O)N(Cc2cccc(Cl)c2)C1=O	31	–
COc1ccc(CN2C(=O)C(=O)N(CC(=O)O)C2=O)cc1OC	29	–
O=C(O)CN1C(=O)C(=O)N(CCc2ccccc2Cl)C1=O	37	–
CCOC(=O)CN1C(=O)C(=O)N(Cc2cccc([N+](=O)[O-])c2)C1=O	31	–
O=C(O)CN1C(=O)C(=O)N(Cc2ccc(Cl)cc2)C1=O	56	–
O=C(O)CN1C(=O)C(=O)N(Cc2ccc([N+](=O)[O-])cc2)C1=O	26	–
O=C(O)CN1C(=O)C(=O)N(CCc2ccc(Cl)c(Cl)c2)C1=O	57	–
O=C(O)CN1C(=O)C(=O)N(CCc2cccc([N+](=O)[O-])c2)C1=O	36	–
O=C(O)CN1C(=O)C(=O)N(CCc2ccc(Br)cc2)C1=O	47	–
O=C(O)CN1C(=O)C(=O)N(CCc2ccccc2)C1=O	30	–
COc1ccc(CCN2C(=O)C(=O)N(CC(=O)O)C2=O)cc1OC	42	–
O=C(O)CN1C(=O)C(=O)N(Cc2ccc(Cl)cc2Cl)C1=O	68	IC50 [2]: 100 nM; IC50 [3]: 46 µM; Ratio [4]: 460
O=C(O)CN1C(=O)C(=O)N(Cc2ccc(Cl)c(Cl)c2)C1=O	77	IC50 [2]: 50 nM; IC50 [3]: > 100 µM; Ratio [4]: > 2000
O=C(O)CN1C(=O)C(=O)N(Cc2cccc([N+](=O)[O-])c2)C1=O	75	–
O=C(O)CN1C(=O)C(=O)N(Cc2ccc(Br)cc2)C1=O	65	–
COc1cccc(CN2C(=O)C(=O)N(CC(=O)O)C2=O)c1	44	–
